Measured values published in ChEMBL document CHEMBL1629439, “High-throughput identification of antibacterials against methicillin-resistant Staphylococcus aureus (MRSA) and the transglycosylase” (Bioorg Med Chem, 2010).
Values after ≈ are worked out from the molar mass of the structure shown.

What was measured:
[1] = system: Staphylococcus aureus; test: Antimicrobial activity against oxacillin- and methicillin-resistant Staphylococcus aureus isolate Sa-OXA-R2 after 18 to 24 hrs by alamar blue assay; type: functional
Outline: (§1)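 Broth microdilution per NCCLS standard, Mueller-Hinton broth, 8-point twofold dilutions; exponentially growing cells at 5 10^5 cells/ml with compound, 18–24 h at 37 C; 20% Alamar blue added, fluorescence read; MIC90 taken as lowest concentration preventing at least 90% growth.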

[2] = system: Bacillus subtilis; test: Antimicrobial activity against Bacillus subtilis ATCC 23857 after 18 to 24 hrs by alamar blue assay; type: functional
Outline: (§2)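 Broth microdilution per NCCLS in Mueller-Hinton broth, 8-point twofold dilutions, 384-well format. Exponential-phase cells at 5 × 10^5 cells/ml incubated with compound 18–24 h at 37 °C, then 20% Alamar blue added and fluorescence read. MIC90 taken as the lowest concentration preventing at least 90% bacterial growth.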

[3] = system: Escherichia coli; test: Antimicrobial activity against Escherichia coli ATCC […] after 18 to 24 hrs by alamar blue assay; type: functional; conditions: Escherichia coli; read-out: MIC; outline: as §2
[4] = system: Pseudomonas aeruginosa; test: Antimicrobial activity against Pseudomonas aeruginosa ATCC 25619 after 18 to 24 hrs by alamar blue assay; type: functional; conditions: Pseudomonas aeruginosa, ATCC 25619; read-out: MIC; outline: as §2
[5] = system: Acinetobacter baumannii; test: Antimicrobial activity against Acinetobacter baumannii ATCC 49139 after 18 to 24 hrs by alamar blue assay; type: functional; conditions: Acinetobacter baumannii, ATCC 49139; read-out: MIC; outline: as §2
[6] = system: Stenotrophomonas maltophilia; test: Antimicrobial activity against Stenotrophomonas maltophilia ATCC 13637 after 18 to 24 hrs by alamar blue assay; type: functional; conditions: Stenotrophomonas maltophilia, ATCC 13637; read-out: MIC; outline: as §2
[7] = system: Serratia marcescens; test: Antimicrobial activity against Serratia marcescens ATCC 14756 after 18 to 24 hrs by alamar blue assay; type: functional; conditions: Serratia marcescens, ATCC 14756; read-out: MIC; outline: as §2
[8] = system: Mycolicibacterium smegmatis; test: Antimicrobial activity against Mycobacterium smegmatis BCRC 11565 after 18 to 24 hrs by alamar blue assay; type: functional; conditions: Mycolicibacterium smegmatis, BCRC 11565; read-out: MIC; outline: as §2
[9] = Inhibition of transglycosylase assessed as inhibition of NBD- labelled lipid II polymerization
Outline: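 100 µM NBD-labelled lipid II incubated 30 min with full-length PBP (EC, SA or Mtb) and 10 ng/µl N-acetylmuramidase in 50 mM Tris-HCl pH 8.0, 10 mM MgCl2, 0.1% Triton X-100, 10% DMSO, 15% MeOH. Supernatant run on anion-exchange HPLC with 20 mM–0.5 M ammonium acetate gradient. Inhibition calculated from substrate peak-area percentage. IC50 determined. S. aureus strains share one SA enzyme.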

[10] = system: Staphylococcus aureus; test: Antimicrobial activity against methicillin-resistant Staphylococcus aureus isolate NTUH4722 after 18 to 24 hrs by alamar blue assay; type: functional; outline: as §1
[11] = system: Staphylococcus aureus; test: Antimicrobial activity against methicillin-resistant Staphylococcus aureus ATCC 33592 after 18 to 24 hrs by alamar blue assay; type: functional; conditions: Staphylococcus aureus, ATCC 33592; read-out: MIC; outline: as §1
[12] = system: Staphylococcus aureus; test: Antimicrobial activity against Staphylococcus aureus ATCC 29213 after 18 to 24 hrs by alamar blue assay

Cc1ccc(C(=O)c2cc(Cl)cc(NC(=O)c3cc(Br)cc(Br)c3O)c2Cl)cc1
MIC [1]: > 4 µg/mL
MIC [2]: < 0.03 µg/mL
MIC [3]: 8 µg/mL (≈ 14.3 µM)
MIC [4]: 16 µg/mL (≈ 28.7 µM)
MIC [5]: 16 µg/mL (≈ 28.7 µM)
MIC [6]: 16 µg/mL (≈ 28.7 µM)
MIC [7]: 16 µg/mL (≈ 28.7 µM)
MIC [8]: 0.5 µg/mL (≈ 0.896 µM)
IC90 [9]: 100 µM
MIC [10]: > 4 µg/mL
MIC [11]: > 4 µg/mL
MIC [12]: > 4 µg/mL

O=C(Nc1cc(Cl)cc(C(=O)c2ccc(Cl)cc2)c1Cl)c1cc(Cl)cc(Br)c1O
MIC [1]: 0.5 µg/mL (≈ 0.936 µM)
MIC [2]: < 0.03 µg/mL
MIC [3]: 8 µg/mL (≈ 15 µM)
MIC [4]: 16 µg/mL (≈ 30 µM)
MIC [5]: 16 µg/mL (≈ 30 µM)
MIC [6]: 16 µg/mL (≈ 30 µM)
MIC [7]: 16 µg/mL (≈ 30 µM)
MIC [8]: 0.5 µg/mL (≈ 0.936 µM)
IC90 [9]: 100 µM
MIC [10]: 1 µg/mL (≈ 1.87 µM)
MIC [11]: 0.5 µg/mL (≈ 0.936 µM)
MIC [12]: 0.5 µg/mL (≈ 0.936 µM)

Cc1ccc(C(=O)c2cc(NC(=O)c3cc(I)cc(I)c3O)ccc2Cl)cc1
MIC [1]: ≤ 0.03 µg/mL
MIC [2]: < 0.03 µg/mL
MIC [3]: 8 µg/mL (≈ 13 µM)
MIC [4]: 16 µg/mL (≈ 25.9 µM)
MIC [5]: 16 µg/mL (≈ 25.9 µM)
MIC [6]: 16 µg/mL (≈ 25.9 µM)
MIC [7]: 16 µg/mL (≈ 25.9 µM)
MIC [8]: 0.5 µg/mL (≈ 0.81 µM)
IC90 [9]: 100 µM
MIC [10]: ≤ 0.03 µg/mL
MIC [11]: 4 µg/mL (≈ 6.48 µM)
MIC [12]: 4 µg/mL (≈ 6.48 µM)

O=C(Nc1ccc(Oc2ccc3ccccc3c2Cl)c(Cl)c1)c1cc(Cl)cc(Br)c1O
MIC [1]: ≤ 0.03 µg/mL
MIC [2]: < 0.03 µg/mL
MIC [3]: 8 µg/mL (≈ 14.9 µM)
MIC [4]: 16 µg/mL (≈ 29.8 µM)
MIC [5]: 16 µg/mL (≈ 29.8 µM)
MIC [6]: 16 µg/mL (≈ 29.8 µM)
MIC [7]: 16 µg/mL (≈ 29.8 µM)
MIC [8]: 0.5 µg/mL (≈ 0.93 µM)
IC90 [9]: 100 µM
MIC [10]: ≤ 0.03 µg/mL
MIC [11]: ≤ 2 µg/mL
MIC [12]: ≤ 2 µg/mL

O=C(Nc1ccc(NS(=O)(=O)c2ccc(Cl)cc2)cc1Cl)c1cc(Cl)ccc1O
MIC [1]: ≤ 0.03 µg/mL
MIC [2]: < 0.03 µg/mL
MIC [3]: 8 µg/mL (≈ 17 µM)
MIC [4]: 16 µg/mL (≈ 33.9 µM)
MIC [5]: 16 µg/mL (≈ 33.9 µM)
MIC [6]: 16 µg/mL (≈ 33.9 µM)
MIC [7]: 16 µg/mL (≈ 33.9 µM)
MIC [8]: 0.5 µg/mL (≈ 1.06 µM)
IC90 [9]: > 100 µM
MIC [10]: ≤ 0.03 µg/mL
MIC [11]: 32 µg/mL (≈ 67.8 µM)
MIC [12]: 16 µg/mL (≈ 33.9 µM)

Cc1ccc(C)c(C(=O)c2cc(NC(=O)c3cc(Br)cc(Br)c3O)ccc2Oc2ccc(Cl)cc2)c1
MIC [1]: ≤ 0.03 µg/mL
MIC [2]: < 0.03 µg/mL
MIC [3]: 8 µg/mL (≈ 12.7 µM)
MIC [4]: 16 µg/mL (≈ 25.4 µM)
MIC [5]: 16 µg/mL (≈ 25.4 µM)
MIC [6]: 16 µg/mL (≈ 25.4 µM)
MIC [7]: 16 µg/mL (≈ 25.4 µM)
MIC [8]: 0.5 µg/mL (≈ 0.794 µM)
IC90 [9]: > 100 µM
MIC [10]: ≤ 0.03 µg/mL
MIC [11]: 32 µg/mL (≈ 50.8 µM)
MIC [12]: 8 µg/mL (≈ 12.7 µM)

O=C(c1ccccc1)c1cc(NC(=O)c2cc(Br)cc(Br)c2O)ccc1Cl
MIC [1]: 1 µg/mL (≈ 1.96 µM)
MIC [2]: < 0.03 µg/mL
MIC [3]: 8 µg/mL (≈ 15.7 µM)
MIC [4]: 16 µg/mL (≈ 31.4 µM)
MIC [5]: 16 µg/mL (≈ 31.4 µM)
MIC [6]: 16 µg/mL (≈ 31.4 µM)
MIC [7]: 16 µg/mL (≈ 31.4 µM)
MIC [8]: 0.5 µg/mL (≈ 0.981 µM)
IC90 [9]: 100 µM
MIC [10]: 2 µg/mL (≈ 3.92 µM)
MIC [11]: 1 µg/mL (≈ 1.96 µM)
MIC [12]: 1 µg/mL (≈ 1.96 µM)

O=C(c1ccc(Cl)cc1)c1ccc(NC(=O)c2cc(Br)cc(Br)c2O)cc1Cl
MIC [1]: ≤ 0.03 µg/mL
MIC [2]: < 0.03 µg/mL
MIC [3]: 8 µg/mL (≈ 14.7 µM)
MIC [4]: 16 µg/mL (≈ 29.4 µM)
MIC [5]: 16 µg/mL (≈ 29.4 µM)
MIC [6]: 16 µg/mL (≈ 29.4 µM)
MIC [7]: 16 µg/mL (≈ 29.4 µM)
MIC [8]: 0.5 µg/mL (≈ 0.919 µM)
IC90 [9]: 100 µM
MIC [10]: ≤ 0.03 µg/mL
MIC [11]: 4 µg/mL (≈ 7.35 µM)
MIC [12]: ≤ 2 µg/mL

O=C(Nc1cc(Cl)cc(C(=O)c2ccccc2)c1Cl)c1cc(Br)cc(Br)c1O
MIC [1]: 4 µg/mL (≈ 7.35 µM)
MIC [2]: < 0.03 µg/mL
MIC [3]: 8 µg/mL (≈ 14.7 µM)
MIC [4]: 16 µg/mL (≈ 29.4 µM)
MIC [5]: 16 µg/mL (≈ 29.4 µM)
MIC [6]: 16 µg/mL (≈ 29.4 µM)
MIC [7]: 16 µg/mL (≈ 29.4 µM)
MIC [8]: 0.5 µg/mL (≈ 0.919 µM)
IC90 [9]: 100 µM
MIC [10]: 4 µg/mL (≈ 7.35 µM)
MIC [11]: 8 µg/mL (≈ 14.7 µM)
MIC [12]: 1 µg/mL (≈ 1.84 µM)

O=C(c1ccc(NC(=O)c2cc(Br)cc(Br)c2O)c(Cl)c1)c1cccs1
MIC [1]: ≤ 0.03 µg/mL
MIC [2]: < 0.03 µg/mL
MIC [3]: 8 µg/mL (≈ 15.5 µM)
MIC [4]: 16 µg/mL (≈ 31 µM)
MIC [5]: 16 µg/mL (≈ 31 µM)
MIC [6]: 16 µg/mL (≈ 31 µM)
MIC [7]: 16 µg/mL (≈ 31 µM)
MIC [8]: 0.5 µg/mL (≈ 0.97 µM)
IC90 [9]: > 100 µM
MIC [10]: ≤ 0.03 µg/mL
MIC [11]: 4 µg/mL (≈ 7.76 µM)
MIC [12]: 4 µg/mL (≈ 7.76 µM)
